Experimental data reported in ChEMBL document CHEMBL1150261, “Ring size in octreotide amide modulates differently agonist versus antagonist binding affinity and selectivity” (J Med Chem, 2008).
Activity calls are given as the source filed them. The rule behind the calls is not given here.

Legend:
[1] = molecular target: Somatostatin receptor type 5 (Homo sapiens, UniProt P35346); experiment: Displacement of [125I]-[Leu8, DTrp22, Tyr25]SRIF28 from human sst5 receptor expressed in CHOK1 cells by autoradiography; assay type: cell-based, CHO-K1
[2] = molecular target: T1, Somatostatin receptor type 2 (Homo sapiens, UniProt P30874); experiment: Displacement of [125I]-[Leu8, DTrp22, Tyr25]SRIF28 from human sst2 receptor expressed in chinese hamster CCL39 cells by autoradiography; assay type: cell-based
[3] = molecular target: Somatostatin receptor type 1 (Homo sapiens, UniProt P30872); experiment: Displacement of [125I]-[Leu8, DTrp22, Tyr25]SRIF28 from human sst1 receptor expressed in CHOK1 cells by autoradiography; assay type: cell-based, CHO-K1
[4] = molecular target: Somatostatin receptor type 3 (Homo sapiens, UniProt P32745); experiment: Displacement of [125I]-[Leu8, DTrp22, Tyr25]SRIF28 from human sst3 receptor expressed in chinese hamster CCL39 cells by autoradiography; assay type: cell-based
[5] = molecular target: Somatostatin receptor type 4 (Homo sapiens, UniProt P31391); experiment: Displacement of [125I]-[Leu8, DTrp22, Tyr25]SRIF28 from human sst4 receptor expressed in chinese hamster CCL39 cells by autoradiography; assay type: cell-based
[6] = molecular target: T1, Somatostatin receptor type 2; experiment: Agonist activity at T7-tagged human sst2 receptor expressed in HEK293 cells at 100 to 10000 nM; assay type: functional, cell-based
How it was run: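 Immunofluorescence microscopy internalization in HEK-sst2 cells. Agonist mode: peptides at 100 nM to 10,000 nM. Antagonist mode: 100 nM [Tyr3]-octreotide with 100-fold excess of peptide. Treatment 30 min at 37 °C, 5% CO2 in growth medium, then staining with polyclonal sst2-specific R2-88 antibody; n ≥ 2.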

Somatostatin receptor type 4, sequence (P31391 whole entry): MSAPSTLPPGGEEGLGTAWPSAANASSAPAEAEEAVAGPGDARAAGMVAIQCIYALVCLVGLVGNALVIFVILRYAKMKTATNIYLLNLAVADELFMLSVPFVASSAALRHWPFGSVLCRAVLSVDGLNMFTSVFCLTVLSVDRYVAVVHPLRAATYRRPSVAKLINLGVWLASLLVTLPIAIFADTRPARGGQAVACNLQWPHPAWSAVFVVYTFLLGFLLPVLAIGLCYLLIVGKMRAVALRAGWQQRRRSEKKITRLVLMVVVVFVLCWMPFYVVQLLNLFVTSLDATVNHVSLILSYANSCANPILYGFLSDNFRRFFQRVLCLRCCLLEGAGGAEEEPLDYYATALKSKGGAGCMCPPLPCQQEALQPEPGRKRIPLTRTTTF
T1 sequence (P30874 whole entry): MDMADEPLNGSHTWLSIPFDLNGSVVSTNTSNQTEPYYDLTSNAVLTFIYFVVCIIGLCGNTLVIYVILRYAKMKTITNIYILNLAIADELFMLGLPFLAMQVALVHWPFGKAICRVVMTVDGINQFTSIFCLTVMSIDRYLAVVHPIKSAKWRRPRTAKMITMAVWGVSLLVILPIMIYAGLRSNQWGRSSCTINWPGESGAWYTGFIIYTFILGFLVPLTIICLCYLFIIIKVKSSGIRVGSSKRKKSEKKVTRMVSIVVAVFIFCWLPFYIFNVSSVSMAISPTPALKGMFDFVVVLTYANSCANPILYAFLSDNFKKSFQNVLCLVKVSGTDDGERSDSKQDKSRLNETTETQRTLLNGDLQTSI
Somatostatin receptor type 5, sequence (P35346 whole entry): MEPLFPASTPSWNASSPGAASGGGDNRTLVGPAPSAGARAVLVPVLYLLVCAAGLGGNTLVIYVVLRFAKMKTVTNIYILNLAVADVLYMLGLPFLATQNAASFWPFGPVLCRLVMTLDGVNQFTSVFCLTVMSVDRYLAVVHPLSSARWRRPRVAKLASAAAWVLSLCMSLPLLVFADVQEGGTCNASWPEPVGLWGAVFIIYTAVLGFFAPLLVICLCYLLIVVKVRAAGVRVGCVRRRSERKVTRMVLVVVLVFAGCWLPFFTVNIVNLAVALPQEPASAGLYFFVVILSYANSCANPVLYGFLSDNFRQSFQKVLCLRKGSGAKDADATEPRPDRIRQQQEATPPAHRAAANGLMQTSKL
Somatostatin receptor type 3, sequence (P32745 whole entry): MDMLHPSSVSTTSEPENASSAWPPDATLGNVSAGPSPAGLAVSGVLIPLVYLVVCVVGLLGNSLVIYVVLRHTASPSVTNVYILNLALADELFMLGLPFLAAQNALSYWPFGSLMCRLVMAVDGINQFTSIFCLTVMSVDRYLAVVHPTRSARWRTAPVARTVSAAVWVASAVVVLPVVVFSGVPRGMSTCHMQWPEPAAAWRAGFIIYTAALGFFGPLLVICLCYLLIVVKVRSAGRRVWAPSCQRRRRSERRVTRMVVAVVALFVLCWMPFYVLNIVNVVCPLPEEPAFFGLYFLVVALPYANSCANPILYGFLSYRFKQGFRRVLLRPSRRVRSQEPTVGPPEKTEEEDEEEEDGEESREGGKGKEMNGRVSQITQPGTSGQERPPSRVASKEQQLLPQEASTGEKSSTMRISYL
Somatostatin receptor type 1, sequence (P30872 whole entry): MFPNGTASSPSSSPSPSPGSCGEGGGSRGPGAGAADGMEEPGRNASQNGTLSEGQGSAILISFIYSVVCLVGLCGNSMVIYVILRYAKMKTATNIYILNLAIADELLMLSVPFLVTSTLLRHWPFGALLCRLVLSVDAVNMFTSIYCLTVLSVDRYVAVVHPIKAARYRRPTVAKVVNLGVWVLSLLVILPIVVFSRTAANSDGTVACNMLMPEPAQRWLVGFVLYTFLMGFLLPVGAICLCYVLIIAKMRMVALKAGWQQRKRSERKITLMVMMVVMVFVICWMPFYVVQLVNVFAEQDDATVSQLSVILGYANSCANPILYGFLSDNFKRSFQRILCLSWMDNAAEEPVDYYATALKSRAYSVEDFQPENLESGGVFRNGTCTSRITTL

SMILES	IC50 [1]	IC50 [2]	IC50 [3]	IC50 [4]	IC50 [5]	Activity [6]
C[C@@H](O)[C@@H]1NC(=O)[C@H](CCCCN)NC(=O)[C@@H](Cc2c[nH]c3ccccc23)NC(=O)[C@H](Cc2ccc(O)cc2)NC(=O)[C@H](NC(=O)[C@@H](N)Cc2ccc(Cl)cc2)CCSSCC[C@@H](C(=O)N[C@@H](Cc2ccc3ccccc3c2)C(N)=O)NC1=O	199 nM	267 nM	763 nM	359 nM	174 nM	
C[C@@H](O)[C@H](NC(=O)[C@@H]1CCSSCC[C@H](NC(=O)[C@H](N)Cc2ccccc2)C(=O)N[C@@H](Cc2ccccc2)C(=O)N[C@H](Cc2c[nH]c3ccccc23)C(=O)N[C@@H](CCCCN)C(=O)N[C@@H]([C@@H](C)O)C(=O)N1)C(N)=O	109 nM	4.9 nM	> 1000 nM	452 nM	115 nM	
C[C@@H](O)[C@H](NC(=O)[C@H]1CCSSCC[C@@H](NC(=O)[C@H](N)Cc2ccccc2)C(=O)N[C@@H](Cc2ccccc2)C(=O)N[C@H](Cc2c[nH]c3ccccc23)C(=O)N[C@@H](CCCCN)C(=O)N[C@@H]([C@@H](C)O)C(=O)N1)C(N)=O						Active

The next lines start with the values.

IC50 [1]	IC50 [2]	IC50 [3]	IC50 [4]	IC50 [5]	Activity [6]	SMILES
	1.9 nM	> 1000 nM	39 nM	> 1000 nM	Active	C[C@@H](O)[C@H](NC(=O)[C@@H]1CSSC[C@H](NC(=O)[C@H](N)Cc2ccccc2)C(=O)N[C@@H](Cc2ccccc2)C(=O)N[C@H](Cc2c[nH]c3ccccc23)C(=O)N[C@@H](CCCCN)C(=O)N[C@@H]([C@@H](C)O)C(=O)N1)C(N)=O
> 1000 nM	337 nM	> 1000 nM	> 1000 nM	214 nM		C[C@@H](O)[C@H](NC(=O)[C@@H]1NC(=O)[C@H]([C@@H](C)O)NC(=O)[C@H](CCCCN)NC(=O)[C@@H](Cc2c[nH]c3ccccc23)NC(=O)[C@H](Cc2ccccc2)NC(=O)[C@H](NC(=O)[C@H](N)Cc2ccccc2)SS1)C(N)=O
